How the values were obtained:
Rhizoctonia solani [1] = assay: Fungicidal activity against Rhizoctonia solani infected drug-pretreated cucumber two seeded leaves assessed as decrease in disease index at 500 ug/ml (acetone Rvb = 2.22 +/-0.79%); type: functional
Procedure, shortened: (§1)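 Greenhouse cucumber assay. Fungi kept on PDA at 4 °C and cultured at 24 ± 1 °C. Plants at the two-seed-leaf stage had leaves hand-sprayed at 500 μg/mL, then were inoculated and held at 24 ± 1 °C, >80% RH. Efficacy = (CK − PT)/CK × 100, from average disease indices.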

Botrytis cinerea [2] = assay: Fungicidal activity against Botryotinia fuckeliana infected in drug-pretreated cucumber two seeded leaves assessed as decrease in disease index at 500 ug/ml (acetone Rvb = 1.53 +/-0.21%); type: functional; procedure, shortened: as §1
Corynespora cassiicola [3] = assay: Fungicidal activity against Corynespora cassiicola infected in drug-pretreated cucumber two seeded leaves assessed as decrease in disease index at 500 ug/ml (acetone Rvb = 5.23 +/-0.88%); type: functional; procedure, shortened: as §1
Cladosporium cucumerinum [4] = assay: Fungicidal activity against Cladosporium cucumerinum infected drug-pretreated cucumber two seeded leaves assessed as decrease in disease index at 500 ug/ml (acetone Rvb = 3.18 +/-0.75%); type: functional; procedure, shortened: as §1
Corynespora cassiicola [5] = assay: Fungicidal activity against Corynespora cassiicola infected in drug-pretreated cucumber two seeded leaves assessed as decrease in disease index at 75% WP formulation (acetone Rvb = 5.23 +/-0.88%); type: functional; procedure, shortened: as §1
Cladosporium cucumerinum [6] = assay: Fungicidal activity against Cladosporium cucumerinum infected drug-pretreated cucumber two seeded leaves assessed as decrease in disease index at 40% EC formulation (acetone Rvb = 3.18 +/-0.75%)
Botrytis cinerea [7] = assay: Fungicidal activity against Botryotinia fuckeliana infected in drug-pretreated cucumber two seeded leaves assessed as decrease in disease index at 40% SC formulation (acetone Rvb = 1.53 +/-0.21%); type: functional; procedure, shortened: as §1
Rhizoctonia solani [8] = assay: Fungicidal activity against Rhizoctonia solani infected drug-pretreated cucumber two seeded leaves assessed as decrease in disease index at 3% AS formulation (acetone Rvb = 2.22 +/-0.79%); type: functional; procedure, shortened: as §1

Row | Compound | Efficacy (Rhizoctonia solani [1]) [%] | Efficacy (Botrytis cinerea [2]) [%] | Efficacy (Corynespora cassiicola [3]) [%] | Efficacy (Cladosporium cucumerinum [4]) [%] | Efficacy (Corynespora cassiicola [5]) [%] | Efficacy (Cladosporium cucumerinum [6]) [%] | Efficacy (Botrytis cinerea [7]) [%] | Efficacy (Rhizoctonia solani [8]) [%]
1 | O=C(N/N=C/c1ccc(Cl)cc1)c1ccc(-c2ccccc2F)o1 | -5.2 | 27 | -3.05 | 37.3 |  |  |  | 
2 | O=C(N/N=C/c1ccccc1)c1ccc(-c2ccc(Cl)cc2)o1 | 10.2 | 11 | 50.78 | -8.1 |  |  |  | 
3 | O=C(N/N=C/c1ccccc1Cl)c1ccc(-c2ccc(F)cc2)o1 | 8 | 72 | 13.87 | -22 |  |  |  | 
4 | O=[N+]([O-])c1ccccc1-c1ccc(-c2nnc(-c3ccc(Cl)cc3)o2)o1 | 94.38 | -30.02 | 15.17 | 17.2 |  |  |  | 
5 | COc1ccc(-c2nnc(-c3ccc(-c4ccccc4[N+](=O)[O-])o3)o2)cc1 | 48.48 | 92.68 | 48.61 | 15 |  |  |  | 
6 | CCOc1ccc(-c2nnc(-c3ccc(-c4ccccc4[N+](=O)[O-])o3)o2)cc1 | 65.58 | 33.75 | 74.71 | 8.89 |  |  |  | 
7 | COc1ccc(-c2nnc(-c3ccc(-c4ccc([N+](=O)[O-])cc4)o3)o2)cc1 | -3.97 | 47.83 | 10.59 | 12.35 |  |  |  | 
8 | CCOc1ccc(-c2nnc(-c3ccc(-c4ccc([N+](=O)[O-])cc4)o3)o2)cc1 | 63.47 | 77.78 | 25.49 | 16.48 |  |  |  | 
9 | Fc1ccc(-c2ccc(-c3nnc(-c4ccccc4Cl)o3)o2)cc1 | 25.54 | 76.52 | 27.94 | 7.78 |  |  |  | 
10 | O=C(N/N=C/c1ccc(Br)cc1)c1ccc(-c2ccccc2Cl)o1 | 57.85 | 91.76 | 28.79 | 19.75 |  |  |  | 
11 | CC(=O)N1N=C(c2ccc(-c3ccc(Cl)cc3)o2)OC1c1ccccc1 (stereo not drawn) | 69.09 | 70.71 | 35.29 | 45.61 |  |  |  | 
12 | CC(=O)N1N=C(c2ccc(-c3ccccc3Cl)o2)OC1c1ccc(Br)cc1 (stereo not drawn) | 14.3 | 23.23 | 32.03 | 16.67 |  |  |  | 
13 | CC(=O)N1N=C(c2ccc(-c3ccccc3F)o2)OC1c1ccc(Cl)cc1 (stereo not drawn) | 66.28 | 18.89 | 28.85 | 31.11 |  |  |  | 
14 | CC(=O)N1N=C(c2ccc(-c3ccc(F)cc3)o2)OC1c1ccccc1Cl (stereo not drawn) | 31.03 | 76.28 | 28.72 | 40 |  |  |  | 
15 | CCC(=O)N1N=C(c2ccc(-c3ccccc3Cl)o2)OC1c1ccc(Br)cc1 (stereo not drawn) | 63.87 | 13.91 | 41.18 | 23.98 |  |  |  | 
16 | CCC(=O)N1N=C(c2ccc(-c3ccc(F)cc3)o2)OC1c1ccccc1Cl (stereo not drawn) | 52.33 | -24.9 | 46.75 | 31.48 |  |  |  | 
17 | O=C(NNC(=O)c1ccc(-c2ccccc2Cl)o1)c1ccc(Br)cc1 | 49.42 | 24.64 | 8.24 | 14.2 |  |  |  | 
18 | Cc1ccc(C(=O)NNC(=O)c2ccc(-c3ccc(Cl)cc3)o2)cc1 | 19.8 | 4.35 | 50.87 | 29.8 |  |  |  | 
19 | O=C(NNC(=O)c1ccc(-c2ccccc2[N+](=O)[O-])o1)c1ccc(Cl)cc1 | 95.56 | 79.58 | 66.09 | 14.44 |  |  |  | 
20 | COc1ccc(C(=O)NNC(=O)c2ccc(-c3ccccc3[N+](=O)[O-])o2)cc1 | 56.45 | 35.5 | 28.35 | 2.61 |  |  |  | 
21 | CCOc1ccc(C(=O)NNC(=O)c2ccc(-c3ccccc3[N+](=O)[O-])o2)cc1 | 78.93 | -43.27 | 18.82 | 10 |  |  |  | 
22 | COc1ccc(C(=O)NNC(=O)c2ccc(-c3ccc([N+](=O)[O-])cc3)o2)cc1 | 24.45 | 29.9 | 36.36 | 57.89 |  |  |  | 
23 | CCOc1ccc(C(=O)NNC(=O)c2ccc(-c3ccc([N+](=O)[O-])cc3)o2)cc1 | 71.9 | 79.13 | 38.24 | 28.35 |  |  |  | 
24 | O=C(NNC(=O)c1ccccc1Cl)c1ccc(-c2ccc(F)cc2)o1 | 69.35 | 89.57 | 34.26 | 30.32 |  |  |  | 
25 | Clc1ccccc1-c1ccc(-c2nnc(-c3ccc(Br)cc3)o2)o1 | -1.16 | -2.61 | 90.59 | 17.9 |  |  |  | 
26 | Cc1ccc(-c2nnc(-c3ccc(-c4ccc(Cl)cc4)o3)o2)cc1 | 24.13 | 42.38 | 28.24 | 5.85 |  |  |  | 
27 | N#Cc1c(Cl)c(Cl)c(Cl)c(C#N)c1Cl [CHLOROTHALONIL] |  |  |  |  | 93.53 |  |  | 
28 | C[Si](Cn1cncn1)(c1ccc(F)cc1)c1ccc(F)cc1 [FLUSILAZOLE] |  |  |  |  |  | 95.56 |  | 
29 | Cc1cc(C)nc(Nc2ccccc2)n1 [PYRIMETHANIL] |  |  |  |  |  |  | 69.57 | 
30 | OCC1=C[C@H](N[C@H]2C[C@H](CO)[C@@H](O[C@@H]3O[C@H](CO)[C@@H](O)[C@H](O)[C@H]3O)[C@H](O)[C@H]2O)[C@H](O)[C@@H](O)[C@@H]1O [VALIDAMYCIN] |  |  |  |  |  |  |  | 93.68

Reference: ChEMBL document CHEMBL3045525, “Synthesis and fungicidal activity of novel 2,5-disubstituted-1,3,4-oxadiazole derivatives” (2012)
